Test results published in ChEMBL document CHEMBL3860041, “Synthesis, biological evaluation and molecular modeling study of some new methoxylated 2-benzylthio-quinazoline-4(3H)-ones as nonclassical antifolates” (Bioorg Med Chem Lett, 2016).

Key:
Type in all cases: functional
[1] = Growth inhibition of human PC3 cells at 10 uM after 48 hrs by SRB assay relative to control; details: PC-3, 48 h, read-out: GI
In short: (§1)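 NCI 60-cell-line panel, nine tumor subpanels; compounds tested at a single dose of 10 μM in the primary screen.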

[2] = Growth inhibition of human COLO205 cells at 10 uM after 48 hrs by SRB assay relative to control; details: COLO 205, 48 h, read-out: GI; in short: as §1
[3] = Growth inhibition of human BT549 cells at 10 uM after 48 hrs by SRB assay relative to control; details: BT-549, 48 h, read-out: GI; in short: as §1
[4] = Growth inhibition of human SNB75 cells at 10 uM after 48 hrs by SRB assay relative to control; details: SNB-75, 48 h, read-out: GI
In short: (§2)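 Primary screen across the full NCI 60 human tumour cell line panel, which covers nine tumour subpanels. A single dose of 10 μM was applied to each line, and growth was recorded for each cell line.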

[5] = Growth inhibition of human SW620 cells at 10 uM after 48 hrs by SRB assay relative to control; details: SW-620, 48 h, read-out: GI; in short: as §2
[6] = Growth inhibition of human MALME-3M cells at 10 uM after 48 hrs by SRB assay relative to control; details: read-out: GI; in short: as §1
[7] = Growth inhibition of human HCT116 cells at 10 uM after 48 hrs by SRB assay relative to control; details: HCT-116, 48 h, read-out: GI; in short: as §1
[8] = Growth inhibition of human T47D cells at 10 uM after 48 hrs by SRB assay relative to control; details: read-out: GI; in short: as §2
[9] = Growth inhibition of human SK-MEL-2 cells at 10 uM after 48 hrs by SRB assay relative to control; details: SK-MEL-2, 48 h, read-out: GI; in short: as §2
[10] = Growth inhibition of human IGROV1 cells at 10 uM after 48 hrs by SRB assay relative to control; details: IGROV-1, 48 h, read-out: GI; in short: as §1
[11] = Growth inhibition of human NCI-H460 cells at 10 uM after 48 hrs by SRB assay relative to control; details: NCI-H460, 48 h, read-out: GI; in short: as §1
[12] = Growth inhibition of human HCT15 cells at 10 uM after 48 hrs by SRB assay relative to control; details: HCT-15, 48 h, read-out: GI; in short: as §1
[13] = Growth inhibition of human KM12 cells at 10 uM after 48 hrs by SRB assay relative to control; details: KM12, 48 h, read-out: GI; in short: as §1
[14] = Growth inhibition of human MDA-MB-468 cells at 10 uM after 48 hrs by SRB assay relative to control; details: MDA-MB-468, 48 h, read-out: GI; in short: as §1
[15] = Growth inhibition of human K562 cells at 10 uM after 48 hrs by SRB assay relative to control; details: K562, 48 h, read-out: GI; in short: as §1
[16] = Growth inhibition of human SF295 cells at 10 uM after 48 hrs by SRB assay relative to control; details: SF-295, 48 h, read-out: GI; in short: as §1
[17] = Growth inhibition of human HOP62 cells at 10 uM after 48 hrs by SRB assay relative to control; details: HOP-62, 48 h, read-out: GI; in short: as §1
[18] = Growth inhibition of human OVCAR3 cells at 10 uM after 48 hrs by SRB assay relative to control; details: OVCAR-3, 48 h, read-out: GI; in short: as §1
[19] = Growth inhibition of human ACHN cells at 10 uM after 48 hrs by SRB assay relative to control; details: read-out: GI; in short: as §1
[20] = Growth inhibition of human NCI-H522 cells at 10 uM after 48 hrs by SRB assay relative to control; details: NCI-H522, 48 h, read-out: GI; in short: as §1
[21] = Growth inhibition of human M14 cells at 10 uM after 48 hrs by SRB assay relative to control; details: M14, 48 h, read-out: GI; in short: as §1
[22] = Growth inhibition of human RPMI8226 cells at 10 uM after 48 hrs by SRB assay relative to control; details: RPMI-8226, 48 h, read-out: GI; in short: as §1
[23] = Growth inhibition of human NCI-H23 cells at 10 uM after 48 hrs by SRB assay relative to control; details: NCI-H23, 48 h, read-out: GI; in short: as §1
[24] = Growth inhibition of human NCI/ADR-RES cells at 10 uM after 48 hrs by SRB assay relative to control; details: read-out: GI; in short: as §1
[25] = Growth inhibition of human OVCAR5 cells at 10 uM after 48 hrs by SRB assay relative to control; details: OVCAR-5, 48 h, read-out: GI; in short: as §1
[26] = Growth inhibition of human HL-60(TB) cells at 10 uM after 48 hrs by SRB assay relative to control; details: HL-60, 48 h, read-out: GI
In short: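 NCI disease-oriented human tumour cell line screen: primary single-dose assay at 10 μM across the full 60-cell-line panel spanning nine tumour subpanels.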

Row | SMILES | inhibition of growth at 10 µM [1] | inhibition of growth at 10 µM [2] | inhibition of growth at 10 µM [3] | inhibition of growth at 10 µM [4] | inhibition of growth at 10 µM [5] | inhibition of growth at 10 µM [6] | inhibition of growth at 10 µM [7] | inhibition of growth at 10 µM [8] | inhibition of growth at 10 µM [9] | inhibition of growth at 10 µM [10] | inhibition of growth at 10 µM [11] | inhibition of growth at 10 µM [12] | inhibition of growth at 10 µM [13] | inhibition of growth at 10 µM [14] | inhibition of growth at 10 µM [15] | inhibition of growth at 10 µM [16] | inhibition of growth at 10 µM [17] | inhibition of growth at 10 µM [18] | inhibition of growth at 10 µM [19] | inhibition of growth at 10 µM [20] | also measured
1 | COc1cc2nc(SCc3cc(OC)c(OC)c(OC)c3)n(-c3ccccc3OC)c(=O)c2cc1OC | 38.9% | < 10% | 12.5% | 37.2% | 23.6% | 37% | 12% | 11.4% | < 10% | 16.9% | 16.6% | 24.6% | 45.9% | 23% | 72.7% | 26.2% | < 10% | 51.8% | 11.5% | < 10% | inhibition of growth at 10 µM [21]: 23%; inhibition of growth at 10 µM [22]: 28.8%; inhibition of growth at 10 µM [23]: 20.1%; inhibition of growth at 10 µM [24]: 37.1%; inhibition of growth at 10 µM [25]: 11%
2 | COc1cc(CSc2nc3ccc(Cl)cc3c(=O)n2-c2ccccc2)cc(OC)c1OC | 26.8% | 15.5% | < 10% | 24.3% | 20.3% | 23.5% | 38.2% | 29.1% | 22.5% | 27.5% | < 10% | 47.5% | 50.2% | 42.7% | 61.8% | 15.8% | 28% | 22.2% | 21.1% | 61.6% | inhibition of growth at 10 µM [21]: < 10%; inhibition of growth at 10 µM [22]: < 10%; inhibition of growth at 10 µM [26]: < 10%; inhibition of growth at 10 µM [23]: 21%; inhibition of growth at 10 µM [24]: 24.5%; inhibition of growth at 10 µM [25]: 15.4%
3 | COc1ccc(-n2c(SCc3cc(OC)c(OC)c(OC)c3)nc3ccc(Cl)cc3c2=O)cc1 | 37.7% | < 10% | < 10% | < 10% | < 10% | < 10% | 33.3% | 23.9% | < 10% | 16.3% | 10.3% | 19.3% | 18.7% | 13.4% | 28.6% | 16.7% | < 10% | < 10% | 16.4% | 16.7% | inhibition of growth at 10 µM [21]: < 10%; inhibition of growth at 10 µM [22]: 33.8%; inhibition of growth at 10 µM [26]: < 10%; inhibition of growth at 10 µM [23]: 20.2%; inhibition of growth at 10 µM [24]: 10.7%; inhibition of growth at 10 µM [25]: 10.5%
